Several values for one entry are separate records, joined by “and”; a condition that tells them apart may be missing. Identical values can stand only once.
Test system: U2OS
Test: Multiplex assay against U2OS
Format: toxicity, cell-based
Conditions: human
Procedure, shortened: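 Live cells were stained at seeding with Hoechst33342, BioTracker Green Microtubule Cytoskeleton Dye, MitoTracker Red and Annexin V Alexa Fluor 680, then imaged on a CQ1 microscope at 37°C and 5% CO2 after compound addition. CellPathfinder machine-learning gating split cells into Hoechst high-intensity objects or normal cells. Normal cells were split into healthy, pyknosed or fragmented nuclei, and pyknosed cells into mitotic or apoptotic. Tubulin, mitochondrial-mass and membrane-permeability phenotypes are per cents of healthy-nucleus cells.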

[1] = 12 h, 1 µM, compound concentration 1 uM
[2] = 12 h, 10 µM, compound concentration 10 uM
[3] = 24 h, 1 µM, compound concentration 1 uM
[4] = 24 h, 10 µM, compound concentration 10 uM
[5] = 48 h, 1 µM, compound concentration 1 uM
[6] = 48 h, 10 µM, compound concentration 10 uM

In the case of `CCOc1c2c(c(OCC)c3ncccc13)CN(c1ccc(CS(=O)(=O)NC(=O)Cc3ccccc3OC)cc1C)C2=O`, the “Population Apoptotic (%)” value [1] is reported as 64% and 100%, the “Population Fragmented Nuclei (%)” value [1] is reported as 22% and 13% and the “Population Healthy Nuclei (%)” value [1] is reported as 70% and 82%. For the same compound, the “Population Hoechst High Intensity Objects (%)” value [1] was 2% and 1%, the “Population Membrane Permeable-Phenotype (%)” value [1] was 7% and 9% and the “Population Mitochondria Different-Phenotype (%)” value [1] was 3%. The “Population Normal (%)” value [1] was 97% and 98%, the “Population Pyknosed Nuclei (%)” value [1] was 7% and 4% and the “Population Tubulin-Different-Phenotype (%)” value [1] was 2% and 6%. For the same compound, the “Total Cell Count” value [1] was 189 and 93, the “Population Apoptotic (%)” value [2] was 81% and 80% and the “Population Fragmented Nuclei (%)” value [2] was 30% and 21%. For the same compound, the “Population Healthy Nuclei (%)” value [2] was 63% and 75%, the “Population Hoechst High Intensity Objects (%)” value [2] was 2% and the “Population Membrane Permeable-Phenotype (%)” value [2] was 5% and 8%. The “Population Mitochondria Different-Phenotype (%)” value [2] was 3% and 6%, the “Population Mitotic Cells (%)” value [2] was 18% and 20% and the “Population Normal (%)” value [2] was 97%. For the same compound, the “Population Pyknosed Nuclei (%)” value [2] was 6% and 3%, the “Population Tubulin-Different-Phenotype (%)” value [2] was 2% and 3% and the “Total Cell Count” value [2] was 248 and 136. For the same compound, the “Population Apoptotic (%)” value [3] was 80% and 100%, the “Population Fragmented Nuclei (%)” value [3] was 21% and 19% and the “Population Healthy Nuclei (%)” value [3] was 71% and 76%. For the same compound, the “Population Hoechst High Intensity Objects (%)” value [3] was 3% and 1%, the “Population Membrane Permeable-Phenotype (%)” value [3] was 4% and 7% and the “Population Mitochondria Different-Phenotype (%)” value [3] was 0% and 4%. For the same compound, the “Population Mitotic Cells (%)” value [3] was 20% and 0%, the “Population Normal (%)” value [3] was 96% and 98% and the “Population Pyknosed Nuclei (%)” value [3] was 6% and 4%. The “Population Tubulin-Different-Phenotype (%)” value [3] was 1% and 4%, the “Total Cell Count” value [3] was 235 and 125 and the “Population Apoptotic (%)” value [4] was 76% and 100%. For the same compound, the “Population Fragmented Nuclei (%)” value [4] was 27% and 17%, the “Population Healthy Nuclei (%)” value [4] was 61% and 76% and the “Population Hoechst High Intensity Objects (%)” value [4] was 3% and 0%. For the same compound, the “Population Membrane Permeable-Phenotype (%)” value [4] was 6%, the “Population Mitochondria Different-Phenotype (%)” value [4] was 2% and the “Population Mitotic Cells (%)” value [4] was 23% and 0%. For the same compound, the “Population Normal (%)” value [4] was 96% and 99%, the “Population Pyknosed Nuclei (%)” value [4] was 10% and 5% and the “Population Tubulin-Different-Phenotype (%)” value [4] was 1% and 5%. For the same compound, the “Total Cell Count” value [4] was 285 and 152, the “Population Apoptotic (%)” value [5] was 85% and 100% and the “Population Fragmented Nuclei (%)” value [5] was 19% and 17%. For the same compound, the “Population Healthy Nuclei (%)” value [5] was 74% and 79%, the “Population Hoechst High Intensity Objects (%)” value [5] was 2% and 4% and the “Population Membrane Permeable-Phenotype (%)” value [5] was 3% and 7%. The “Population Mitochondria Different-Phenotype (%)” value [5] was 1% and 3%, the “Population Mitotic Cells (%)” value [5] was 15% and 0% and the “Population Normal (%)” value [5] was 97% and 95%. The “Population Pyknosed Nuclei (%)” value [5] was 5% and 2%, the “Population Tubulin-Different-Phenotype (%)” value [5] was 2% and 5% and the “Total Cell Count” value [5] was 344 and 167. For the same compound, the “Population Apoptotic (%)” value [6] was 91% and 100%, the “Population Fragmented Nuclei (%)” value [6] was 19% and 18% and the “Population Healthy Nuclei (%)” value [6] was 71% and 74%. The “Population Hoechst High Intensity Objects (%)” value [6] was 2%, the “Population Membrane Permeable-Phenotype (%)” value [6] was 5% and 8% and the “Population Mitochondria Different-Phenotype (%)” value [6] was 1% and 4%. For the same compound, the “Population Mitotic Cells (%)” value [6] was 8% and 0%, the “Population Normal (%)” value [6] was 97% and the “Population Pyknosed Nuclei (%)” value [6] was 9% and 6%. The “Population Tubulin-Different-Phenotype (%)” value [6] was 2% and 3% and the “Total Cell Count” value [6] was 385 and 236.

In the case of `COC[C@@H](CC(C)C)NC1=N/C(=C\c2ccc3ncsc3c2)C(=O)N1C`, the “Population Apoptotic (%)” value [1] is reported as 55.88% and 33.33%, the “Population Fragmented Nuclei (%)” value [1] is reported as 15.5% and 15.08% and the “Population Healthy Nuclei (%)” value [1] is reported as 77.48% and 78.21%. For the same compound, the “Population Hoechst High Intensity Objects (%)” value [1] was 0.41% and 0%, the “Population Membrane Permeable-Phenotype (%)” value [1] was 0.8% and 2.14% and the “Population Mitochondria Different-Phenotype (%)” value [1] was 0.27% and 9.29%. The “Population Mitotic Cells (%)” value [1] was 44.12% and 66.67%, the “Population Normal (%)” value [1] was 99.59% and 100% and the “Population Pyknosed Nuclei (%)” value [1] was 7.02% and 6.7%. For the same compound, the “Population Tubulin-Different-Phenotype (%)” value [1] was 1.33% and 0%, the “Total Cell Count” value [1] was 486 and 179 and the “Population Apoptotic (%)” value [2] was 25% and 29.63%. The “Population Fragmented Nuclei (%)” value [2] was 47.65% and 84.45%, the “Population Hoechst High Intensity Objects (%)” value [2] was 29.32% and 10.96% and the “Population Membrane Permeable-Phenotype (%)” value [2] was 4.62% and 2.68%. The “Population Mitotic Cells (%)” value [2] was 75% and 70.37%, the “Population Normal (%)” value [2] was 70.68% and 89.04% and the “Population Pyknosed Nuclei (%)” value [2] was 3.24% and 3.02%. For the same compound, the “Population Tubulin-Different-Phenotype (%)” value [2] was 20.13% and 12.5%, the “Total Cell Count” value [2] was 873 and 1004 and the “Population Apoptotic (%)” value [3] was 67.39% and 47.62%. For the same compound, the “Population Fragmented Nuclei (%)” value [3] was 12.71% and 10%, the “Population Healthy Nuclei (%)” value [3] was 79.7% and 80.87% and the “Population Hoechst High Intensity Objects (%)” value [3] was 0%. For the same compound, the “Population Membrane Permeable-Phenotype (%)” value [3] was 0.41% and 0%, the “Population Mitochondria Different-Phenotype (%)” value [3] was 0.41% and 6.45% and the “Population Mitotic Cells (%)” value [3] was 32.61% and 52.38%. For the same compound, the “Population Normal (%)” value [3] was 100%, the “Population Pyknosed Nuclei (%)” value [3] was 7.59% and 9.13% and the “Population Tubulin-Different-Phenotype (%)” value [3] was 0.83% and 0%. For the same compound, the “Total Cell Count” value [3] was 606 and 230, the “Population Fragmented Nuclei (%)” value [4] was 53.16% and 86.53% and the “Population Hoechst High Intensity Objects (%)” value [4] was 30.44% and 12.75%. The “Population Membrane Permeable-Phenotype (%)” value [4] was 2.98% and 2.22%, the “Population Mitotic Cells (%)” value [4] was 91.67% and 75% and the “Population Normal (%)” value [4] was 69.56% and 87.25%. The “Population Pyknosed Nuclei (%)” value [4] was 4.34% and 3.2%, the “Population Tubulin-Different-Phenotype (%)” value [4] was 20% and 8.89% and the “Total Cell Count” value [4] was 795 and 1004. For the same compound, the “Population Apoptotic (%)” value [5] was 48.44% and 55.56%, the “Population Fragmented Nuclei (%)” value [5] was 12.46% and 10.34% and the “Population Healthy Nuclei (%)” value [5] was 81.16% and 82.49%. The “Population Hoechst High Intensity Objects (%)” value [5] was 0.69% and 0.79%, the “Population Membrane Permeable-Phenotype (%)” value [5] was 1.6% and 0.64% and the “Population Mitochondria Different-Phenotype (%)” value [5] was 0% and 3.54%. For the same compound, the “Population Mitotic Cells (%)” value [5] was 51.56% and 44.44%, the “Population Normal (%)” value [5] was 99.31% and 99.21% and the “Population Pyknosed Nuclei (%)” value [5] was 6.38% and 7.16%. The “Population Tubulin-Different-Phenotype (%)” value [5] was 0.86% and 0%, the “Total Cell Count” value [5] was 1010 and 380 and the “Population Apoptotic (%)” value [6] was 42.86% and 52.83%. For the same compound, the “Population Fragmented Nuclei (%)” value [6] was 86.99% and 92.61%, the “Population Healthy Nuclei (%)” value [6] was 3.8% and 2.78% and the “Population Hoechst High Intensity Objects (%)” value [6] was 32.94% and 15.32%. For the same compound, the “Population Membrane Permeable-Phenotype (%)” value [6] was 3.85% and 3.12%, the “Population Mitochondria Different-Phenotype (%)” value [6] was 0% and 3.12% and the “Population Mitotic Cells (%)” value [6] was 57.14% and 47.17%. For the same compound, the “Population Normal (%)” value [6] was 67.06% and 84.68%, the “Population Pyknosed Nuclei (%)” value [6] was 9.21% and 4.61% and the “Population Tubulin-Different-Phenotype (%)” value [6] was 3.85% and 6.25%. For the same compound, the “Total Cell Count” value [6] was 1020 and 1358.

Source: ChEMBL document CHEMBL5724801, “EUbOPEN Chemogenomics Library - Multiplex” (2024)
